Laboratory results from ChEMBL document CHEMBL4330143, “Maximizing ER-α Degradation Maximizes Activity in a Tamoxifen-Resistant Breast Cancer Model: Identification of GDC-0927” (ACS Med Chem Lett, 2019).
Active and inactive are the calls of the source. The calls are words filed in the database; no cut-off is given here.

Legend:
[1] = Clearance in rat at 10 mg/kg, po daily for 3 days measured on day 3 post last dose; format: ADME, organism-based; details: in vivo
[2] = system: MCF7; experiment: Antitumor activity against tamoxifen-resistant human MCF7 cells xenografted in nude mouse at 100 mg/kg, po daily for 28 days; format: functional, organism-based
Procedure, shortened: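 Tamoxifen-resistant MCF-7 tumours grown subcutaneously in mice, with estradiol supplied from subcutaneous 0.72 mg estradiol pellets.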

[3] = AUC in rat at 10 mg/kg, po daily for 3 days measured on day 3 post last dose; format: ADME, organism-based; details: in vivo
[4] = target: T1, Glucocorticoid receptor (Homo sapiens) (UniProt P04150); experiment: Antagonist activity at GR (unknown origin) by transcriptional reporter assay
T1 sequence (whole entry): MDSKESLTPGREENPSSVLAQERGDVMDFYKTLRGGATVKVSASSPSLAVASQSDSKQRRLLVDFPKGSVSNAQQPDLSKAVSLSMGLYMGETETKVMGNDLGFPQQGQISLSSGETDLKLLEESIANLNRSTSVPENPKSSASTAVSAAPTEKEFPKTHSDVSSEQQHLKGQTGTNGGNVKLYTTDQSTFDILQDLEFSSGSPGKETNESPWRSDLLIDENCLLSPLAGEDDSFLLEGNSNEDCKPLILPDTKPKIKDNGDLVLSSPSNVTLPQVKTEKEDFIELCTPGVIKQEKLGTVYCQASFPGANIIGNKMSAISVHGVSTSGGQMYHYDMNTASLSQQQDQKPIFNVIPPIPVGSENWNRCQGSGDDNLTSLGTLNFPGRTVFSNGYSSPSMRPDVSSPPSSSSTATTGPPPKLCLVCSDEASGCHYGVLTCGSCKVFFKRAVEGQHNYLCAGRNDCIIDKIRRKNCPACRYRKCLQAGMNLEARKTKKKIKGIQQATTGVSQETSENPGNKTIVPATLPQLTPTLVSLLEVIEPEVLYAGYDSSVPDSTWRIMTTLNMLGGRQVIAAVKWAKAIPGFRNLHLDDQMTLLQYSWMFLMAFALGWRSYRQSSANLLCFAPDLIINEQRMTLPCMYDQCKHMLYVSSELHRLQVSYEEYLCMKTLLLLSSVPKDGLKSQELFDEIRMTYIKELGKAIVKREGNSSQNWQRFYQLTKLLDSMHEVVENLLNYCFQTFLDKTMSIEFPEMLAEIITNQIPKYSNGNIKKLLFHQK

[5] = target: T2, Mineralocorticoid receptor (Homo sapiens) (UniProt P08235); experiment: Antagonist activity at MR (unknown origin) by transcriptional reporter assay
T2 sequence (whole entry): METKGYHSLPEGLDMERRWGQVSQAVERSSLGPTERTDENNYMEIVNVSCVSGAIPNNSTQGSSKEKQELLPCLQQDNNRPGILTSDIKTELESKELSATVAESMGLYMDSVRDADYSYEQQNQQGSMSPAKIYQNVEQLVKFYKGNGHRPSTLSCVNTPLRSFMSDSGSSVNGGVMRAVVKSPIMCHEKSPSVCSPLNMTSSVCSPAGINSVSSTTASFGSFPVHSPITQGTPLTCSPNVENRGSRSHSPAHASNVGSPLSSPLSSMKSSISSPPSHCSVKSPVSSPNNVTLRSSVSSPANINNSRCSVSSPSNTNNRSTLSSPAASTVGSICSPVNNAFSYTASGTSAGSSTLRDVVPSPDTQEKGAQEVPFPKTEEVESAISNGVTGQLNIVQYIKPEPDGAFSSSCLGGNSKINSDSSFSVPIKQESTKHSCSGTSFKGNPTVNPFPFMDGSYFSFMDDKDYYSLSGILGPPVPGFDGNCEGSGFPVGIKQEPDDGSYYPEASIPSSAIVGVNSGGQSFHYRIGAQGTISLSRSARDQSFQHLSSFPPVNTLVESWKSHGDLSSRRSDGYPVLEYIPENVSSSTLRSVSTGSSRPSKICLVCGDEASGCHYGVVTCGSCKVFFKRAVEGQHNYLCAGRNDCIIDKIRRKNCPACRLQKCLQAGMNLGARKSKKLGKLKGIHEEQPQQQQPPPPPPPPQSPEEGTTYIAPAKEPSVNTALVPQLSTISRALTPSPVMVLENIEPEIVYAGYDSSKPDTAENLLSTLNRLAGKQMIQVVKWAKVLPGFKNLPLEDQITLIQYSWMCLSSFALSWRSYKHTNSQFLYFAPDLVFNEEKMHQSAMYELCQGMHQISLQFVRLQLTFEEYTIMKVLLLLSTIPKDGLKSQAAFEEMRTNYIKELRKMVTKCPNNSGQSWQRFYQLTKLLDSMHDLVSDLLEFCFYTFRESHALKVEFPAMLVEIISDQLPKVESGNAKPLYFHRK

[6] = target: T3, Cytochrome P450 1A2 (Homo sapiens, UniProt P05177); experiment: Competitive inhibition of CYP1A2 (unknown origin); format: ADME
T3 sequence (P05177 whole entry): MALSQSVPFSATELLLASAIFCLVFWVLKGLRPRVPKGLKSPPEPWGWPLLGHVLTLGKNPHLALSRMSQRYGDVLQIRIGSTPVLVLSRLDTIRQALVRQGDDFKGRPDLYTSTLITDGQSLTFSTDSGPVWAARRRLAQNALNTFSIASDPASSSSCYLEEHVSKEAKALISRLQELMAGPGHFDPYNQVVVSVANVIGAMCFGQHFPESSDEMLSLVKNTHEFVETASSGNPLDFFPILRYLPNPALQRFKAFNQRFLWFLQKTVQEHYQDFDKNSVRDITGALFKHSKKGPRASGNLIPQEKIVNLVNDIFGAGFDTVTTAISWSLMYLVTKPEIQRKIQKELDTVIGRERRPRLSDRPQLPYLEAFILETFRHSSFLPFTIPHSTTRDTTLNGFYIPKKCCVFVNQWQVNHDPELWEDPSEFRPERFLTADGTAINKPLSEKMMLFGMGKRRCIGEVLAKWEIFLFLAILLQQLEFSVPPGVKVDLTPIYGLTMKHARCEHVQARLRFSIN

[7] = target: Cytochrome P450 3A4 (Homo sapiens, UniProt P08684); experiment: Competitive inhibition of CYP3A4 (unknown origin); format: ADME
Sequence of Cytochrome P450 3A4 (P08684 whole entry): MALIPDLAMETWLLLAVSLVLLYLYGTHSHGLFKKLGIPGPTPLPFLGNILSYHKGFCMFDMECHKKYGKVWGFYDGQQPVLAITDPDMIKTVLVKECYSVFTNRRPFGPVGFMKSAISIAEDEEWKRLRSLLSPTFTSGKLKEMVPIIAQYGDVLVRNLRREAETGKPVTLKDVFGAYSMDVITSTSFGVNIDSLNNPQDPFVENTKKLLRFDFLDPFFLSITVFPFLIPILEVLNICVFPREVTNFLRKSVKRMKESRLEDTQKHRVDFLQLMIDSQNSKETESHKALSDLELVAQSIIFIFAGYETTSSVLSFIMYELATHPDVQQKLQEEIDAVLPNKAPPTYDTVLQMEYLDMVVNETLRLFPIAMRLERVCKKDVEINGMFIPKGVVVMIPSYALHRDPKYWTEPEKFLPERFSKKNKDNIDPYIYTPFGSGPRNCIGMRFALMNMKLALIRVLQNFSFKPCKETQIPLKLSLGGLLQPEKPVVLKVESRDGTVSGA

[8] = target: Cytochrome P450 2C9 (Homo sapiens, UniProt P11712); experiment: Inhibition of CYP2C9 (unknown origin); format: ADME
Sequence of Cytochrome P450 2C9 (P11712 whole entry): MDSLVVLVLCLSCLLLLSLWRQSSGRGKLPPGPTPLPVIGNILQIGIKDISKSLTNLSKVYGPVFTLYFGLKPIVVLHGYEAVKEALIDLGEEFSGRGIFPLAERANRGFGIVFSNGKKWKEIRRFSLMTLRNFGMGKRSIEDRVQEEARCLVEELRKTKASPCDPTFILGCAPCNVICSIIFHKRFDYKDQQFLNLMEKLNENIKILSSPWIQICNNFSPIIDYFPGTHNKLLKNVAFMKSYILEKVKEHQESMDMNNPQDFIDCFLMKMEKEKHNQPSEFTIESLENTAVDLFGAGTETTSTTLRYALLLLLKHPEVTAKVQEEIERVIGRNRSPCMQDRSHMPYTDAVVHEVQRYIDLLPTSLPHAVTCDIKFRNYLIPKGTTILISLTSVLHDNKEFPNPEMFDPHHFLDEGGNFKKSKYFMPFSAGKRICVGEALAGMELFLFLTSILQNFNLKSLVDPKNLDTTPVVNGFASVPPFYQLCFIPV

[9] = target: Sodium-dependent dopamine transporter (Homo sapiens, UniProt Q01959); experiment: Inhibition of dopamine transporter (unknown origin)
Sequence of Sodium-dependent dopamine transporter (Q01959 whole entry): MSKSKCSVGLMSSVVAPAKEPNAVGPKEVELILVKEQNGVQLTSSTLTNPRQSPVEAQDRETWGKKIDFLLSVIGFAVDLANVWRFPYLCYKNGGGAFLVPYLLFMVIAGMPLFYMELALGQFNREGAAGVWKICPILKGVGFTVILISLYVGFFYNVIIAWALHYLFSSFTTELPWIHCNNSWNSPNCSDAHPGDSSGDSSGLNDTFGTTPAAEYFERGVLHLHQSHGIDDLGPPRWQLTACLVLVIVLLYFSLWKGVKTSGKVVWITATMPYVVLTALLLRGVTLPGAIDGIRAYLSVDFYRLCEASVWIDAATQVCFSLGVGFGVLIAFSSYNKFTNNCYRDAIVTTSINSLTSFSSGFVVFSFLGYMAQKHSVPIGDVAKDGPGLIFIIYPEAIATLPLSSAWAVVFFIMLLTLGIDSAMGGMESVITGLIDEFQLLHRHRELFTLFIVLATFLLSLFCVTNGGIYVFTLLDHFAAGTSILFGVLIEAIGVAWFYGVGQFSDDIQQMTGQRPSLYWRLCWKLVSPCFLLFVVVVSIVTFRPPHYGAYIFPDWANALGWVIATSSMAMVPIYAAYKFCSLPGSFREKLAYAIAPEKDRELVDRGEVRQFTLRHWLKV
Procedure, shortened: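 Cell-based functional follow-up assay, done after hits in a radioligand binding panel run under protein-free conditions. Value reported as IC50.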

For `CC1=C(c2cccc(O)c2)[C@H](c2ccc(OCCN3CC(CF)C3)cc2)Oc2ccc(O)cc21`, the CL/F [1] was over 60 mL/min/kg, the Activity [2] was “Active” and the AUC at 72 h [3] was 160 ng·h/mL. The inhibition [4] was “inactive”, the inhibition [5] was “inactive” and the IC50 [6] was over 10 µM. The IC50 [7] was over 10 µM, the IC50 [8] was 3.2 µM and the IC50 [9] was 390 nM.
